Assay results from ChEMBL document CHEMBL2202986, “Guaianolide sesquiterpene lactones, a source to discover agents that selectively inhibit acute myelogenous leukemia stem and progenitor cells” (J Med Chem, 2012).
pIC50: −log10 of the molar value.

How the values were obtained:
[1] = Antitumor activity against mixed-lineage human leukemia cells xenografted in NOD/SCID mouse assessed as reduction of CD45+CD33+ cells in bone marrow at 100 mg/kg, po qd administered every other day total of seven doses starting from 8 weeks post grafting measured on day 35 (reference value: 9.8 %); type: functional, Leukemia cell; set-up: scale not given: the % may be the effect or the level left
[2] = Antitumor activity against human leukemia stem/progenitor cells xenografted in NOD/SCID mouse assessed as survival rate at 100 mg/kg, po qd administered every other day total of seven doses starting from 8 weeks post grafting measured on day 85; type: functional
Outline: (§1)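 NOD/SCID mice were sublethally irradiated (280cGay), then 6−10 h later given primary AML M5 patient cells via tail vein in PBS. From 8 weeks postinoculation, aqueous solution was given orally at 100 mg/kg every other day for seven doses. Survival was followed, Kaplan−Meier, n = 6 per treated group and n = 7 untreated controls. Survivors at day 85 had bone marrow analysed for human CD45⁺CD33⁺ cells.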

[3] = Antitumor activity against human leukemia stem/progenitor cells xenografted in NOD/SCID mouse assessed as reduction of CD45+CD33+ cells in bone marrow at 100 mg/kg, po qd administered every other day total of seven doses starting from 8 weeks post grafting measured on day 85; type: functional; set-up: scale not given: the % may be the effect or the level left
Outline: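 NOD/SCID mice, sublethally irradiated (280cGay), received primary AML M5 patient cells via tail vein in PBS 6−10 h later. From 8 weeks after engraftment, aqueous drug was given orally every other day for seven doses. Surviving mice were sacrificed on day 85 post-inoculation, and human CD45⁺CD33⁺ cells in bone marrow were measured by flow cytometry.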

[4] = Drug degradation in mouse plasma assessed as release of PTL up to 2.5 hrs; conditions: pH 7.4
[5] = Drug degradation in HEPES buffer at pH <5 assessed as release of PTL; type: physicochemical
Outline: (§2)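 A 20 μL aliquot of prodrug solution was added to 980 μL HEPES buffer (pH 7.4, or below 5.0) and incubated at 37 °C. Samples were withdrawn over time, and prodrug and released parent were quantified by HPLC (mean, SD, n = 4).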

Plasma = experiment: Drug metabolism in mouse plasma assessed as release of PTL; type: ADME, cell-free
Outline: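 A 20 μL aliquot of prodrug solution was added to 980 μL blank mouse plasma and incubated at 37 °C. Prodrug and released parent drug concentrations were measured over time by HPLC (mean, SD, n = 4).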

[6] = Drug degradation in HEPES buffer at pH 7.4 assessed as release of PTL; type: physicochemical; outline: as §2
[7] = Antitumor activity against human leukemia stem/progenitor cells xenografted in NOD/SCID mouse assessed as survival time at 100 mg/kg, po qd administered every other day total of seven doses starting from 8 weeks post grafting (reference value: 43 days); type: functional; outline: as §1
[8] = Antitumor activity against mixed-lineage human leukemia cells xenografted in NOD/SCID mouse assessed as inhibition of cancer cell engrafting at 100 mg/kg, po qd administered every other day total of seven doses starting from 8 weeks post grafting measured on day 35; type: functional
[9] = Cytotoxicity against human leukemia stem/progenitor cells assessed as cell viability at 0.5 uM after 18 hrs by annexin-V labeling-based flow cytometry; type: functional; conditions: read-out: Activity
Outline: (§3)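 Primary leukemia cells from AML patient blood were treated for 18 h in serum-free IMDM, then stained with CD34-APC and CD38-PECy7 for 30 min. After washing in cold PBS, cells were labelled with Annexin-V–FITC/PI for 15 min at room temperature and read by flow cytometry. Viability of total and CD34⁺ cells was normalized to untreated controls (mean, SD).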

HL-60 = experiment: Cytotoxicity against human HL60 cells after 18 hrs by annexin-V labeling-based flow cytometry; type: functional, cell-based; conditions: HL-60, 18 h
[10] = Cytotoxicity against human leukemia stem/progenitor cells assessed as viable CD34+ cells at 0.1 uM after 18 hrs by annexin-V labeling-based flow cytometry; type: functional, CD34+ cell; outline: as §3
[11] = Cytotoxicity against human leukemia stem/progenitor cells assessed as viable CD34+ cells at 0.5 uM after 18 hrs by annexin-V labeling-based flow cytometry; type: functional, CD34+ cell; outline: as §3
[12] = Antitumor activity against human leukemia stem/progenitor cells xenografted in NOD/SCID mouse assessed as survival time at 1 mg/kg, iv administered every other day total of four doses starting from 8 weeks post grafting (reference value: 43 days)
[13] = Cytotoxicity against human leukemia stem/progenitor cells assessed as cell viability at 0.1 uM after 18 hrs by annexin-V labeling-based flow cytometry; type: functional; conditions: in the assay text read “leukemia cells” for “leukemia stem/progenitor cells”, read-out: Activity; outline: as §3
[14] = Reduction in colony forming units of leukemia stem/progenitor cells at 0.1 uM after 15 to 20 days; type: functional, Homo sapiens
Outline: (§4)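 Mononuclear cells from AML patient […] were exposed to drug for 18 h in serum-free IMDM, then plated in triplicate in M3434 methylcellulose. Total colonies (CFC-Mix, CFC-GM, CFC-G, CFC-M, BFU-E) were scored by morphology after 15−20 days.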

[15] = Reduction in colony forming units of leukemia stem/progenitor cells at 0.05 uM after 15 to 20 days; type: functional, Homo sapiens; outline: as §4
[16] = Cytotoxicity against human HL60/A cells after 18 hrs by annexin-V labeling-based flow cytometry; type: functional, cell-based

SMILES | Activity [1] [%] | survival at 100 mg/kg [2] [%] | Activity [3] [%] | Drug degradation [4] [µg/mL] | Drug degradation [5] | Drug metabolism (Plasma) | Drug degradation [6] | Survival [7] [days] | inhibition in vivo at 100 mg/kg [8] [%] | viability at 0.5 µM [9] [%] | pIC50 (HL-60) | Activity [10] [%] | Activity [11] [%] | Survival [12] [days] | viability at 0.1 µM [13] [%] | CFU [14] | CFU [15] | pIC50 [16]
C/C1=C\CC[C@@]2(C)O[C@@H]2[C@H]2OC(=O)[C@@H](CN(C)C)[C@@H]2CC1.O=C(O)/C=C/C(=O)O [(DIMETHYLAMINO)PARTHENOLIDE FUMARIC ACID SALT] | 5.7 | 17 | 35 | 0.1 | Not Active | Active | Active | 66 | 42 | – | – | – | – | – | – | – | – | –
COc1cccc2c1C(=O)c1c(O)c3c(c(O)c1C2=O)C[C@@](O)(C(=O)CO)C[C@@H]3O[C@H]1C[C@H](N)[C@H](O)[C@H](C)O1 [DOXORUBICIN] | – | – | – | – | – | – | – | – | – | 49.1 | 7.30 | 115 | 49.1 | 22 | 37.6 | 170 | 165 | 5.17
